These results are taken from ChEMBL document CHEMBL1154372, “Steroidal sapogenins and glycosides from the rhizomes of Dioscorea bulbifera” (J Nat Prod, 2009).

Activity calls are given as the source filed them. The rule behind the calls is not given here.

One assay has as its system Bel-7402. Briefly: Cytotoxicity against human Bel7402 cells at 10 uM after 48 hrs by MTT assay. It is filed as functional.
Settings: not given
The essentials:
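Bel-7402 human hepatocellular carcinoma cells were grown in DMEM with 10% fetal calf serum at 37 °C under 5% CO2 and subcultured twice weekly. Cells were seeded at 7500 per well and, after 24 h, compound was added at 10 µM. After 48 h exposure in triplicate, MTT was added, formazan was dissolved in DMSO and absorbance was read at 570 nm. The value is % inhibition.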
Background: Tetrazolium dyes change colour on reduction, which living cells bring about.
Regarding `C[C@@H]1CC[C@@]2(OC1)O[C@H]1C[C@H]3[C@@H]4CCC5=CC(=O)CC[C@]5(C)[C@H]4CC[C@]3(C)[C@@]1(O)[C@@H]2C`, the result was inactive.

Regarding `C[C@@H]1O[C@@H](O[C@@H]2[C@@H](O)[C@H](O[C@H]3CC[C@@]4(C)C(=CC[C@@H]5[C@@H]4CC[C@@]4(C)[C@H]5C[C@@H]5O[C@]6(CC[C@](C)(O)CO6)[C@@H](C)[C@@]54O)C3)O[C@H](CO)[C@H]2O)[C@H](O)[C@H](O)[C@H]1O`, the result was inactive.

As for `C[C@@H]1[C@@]2(CC[C@@](C)(CO)O2)O[C@H]2C[C@H]3[C@@H]4C=CC5=CC(=O)CC[C@]5(C)[C@H]4CC[C@]3(C)[C@]21O`, the outcome was inactive.

With `C[C@@H]1[C@@]2(CC[C@@](C)(CO)O2)O[C@H]2C[C@H]3[C@@H]4CCC5=CC(=O)CC[C@]5(C)[C@H]4CC[C@]3(C)[C@]21O`, the result was inactive.

Regarding `C/C(C(=O)CC[C@@H](C)CO)=C1/C(=O)C[C@H]2[C@@H]3CCC4=C[C@@H](O[C@@H]5O[C@H](CO)[C@@H](O)[C@H](O[C@@H]6O[C@@H](C)[C@H](O)[C@@H](O)[C@H]6O)[C@H]5O[C@@H]5O[C@@H](C)[C@H](O)[C@@H](O)[C@H]5O)CC[C@]4(C)[C@H]3CC[C@]12C`, the result was inactive.

As for `C[C@@H]1[C@@]2(CC[C@](C)(O)CO2)O[C@H]2C[C@H]3[C@@H]4CCC5=CC(=O)CC[C@]5(C)[C@H]4CC[C@]3(C)[C@]21O`, the result was inactive.

In the case of `C[C@@H]1O[C@@H](O[C@H]2[C@H](O[C@H]3CC[C@@]4(C)C(=CC[C@@H]5[C@@H]4CC[C@@]4(C)[C@H]5C[C@@H]5O[C@]6(CC[C@](C)(O)CO6)[C@@H](C)[C@@]54O)C3)O[C@H](CO)[C@@H](O)[C@@H]2O[C@@H]2O[C@@H](C)[C@H](O)[C@@H](O)[C@H]2O)[C@H](O)[C@H](O)[C@H]1O`, the result was inactive.

For the compound `C[C@@H]1CC[C@@]2(OC1)O[C@H]1C[C@H]3[C@@H]4CCC5=C[C@@H](O[C@@H]6O[C@H](CO)[C@@H](O)[C@H](O[C@@H]7O[C@@H](C)[C@H](O)[C@@H](O)[C@H]7O)[C@H]6O[C@@H]6O[C@@H](C)[C@H](O)[C@@H](O)[C@H]6O)CC[C@]5(C)[C@H]4CC[C@]3(C)[C@@]1(O)[C@@H]2C`, the Activity turned out to be 99.1%.

In another assay the test system is SMMC-7721. Briefly: Growth inhibition of human SMMC7721 cells after 48 hrs by MTT assay. The following applies: SMMC-7721, 48 h. The format is functional, cell-based. Put shortly: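 SMMC7721 human hepatocellular carcinoma cells were kept in DMEM with 10% fetal calf serum at 37 °C and 5% CO2, and passaged twice weekly to stay in log growth. After 24 h at 7500 cells per well, compounds were added at various concentrations for 48 h, in triplicate. Viability was read as MTT formazan dissolved in DMSO, at 570 nm. IC50 determined; 10-hydroxycamptothecin served as positive control.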
As usually defined, the IC50 is the concentration at which inhibition is half-maximal. A high value points to weaker potency. `CC[C@@]1(O)C(=O)OCc2c1cc1n(c2=O)Cc2cc3cc(O)ccc3nc2-1` [HYDROXYCAMPTOTHECIN] gave an IC50 of 0.14 µM.

`C[C@@H]1CC[C@@]2(OC1)O[C@H]1C[C@H]3[C@@H]4CCC5=C[C@@H](O[C@@H]6O[C@H](CO)[C@@H](O)[C@H](O[C@@H]7O[C@@H](C)[C@H](O)[C@@H](O)[C@H]7O)[C@H]6O[C@@H]6O[C@@H](C)[C@H](O)[C@@H](O)[C@H]6O)CC[C@]5(C)[C@H]4CC[C@]3(C)[C@@]1(O)[C@@H]2C` gave an IC50 of 4.54 µM.
